Here are results for 27 compounds from ChEMBL document CHEMBL1157775, “Novel hexahydropyrrolo[3,4-c]pyrrole CCR5 antagonists” (Bioorg Med Chem Lett, 2010).

Each structure is given as a SMILES string. A value given as a limit tells only on which side of the number the result lay.

Data set [1] concerns the target C-C chemokine receptor type 5 (Homo sapiens, UniProt P51681). The data set can be described thus: Binding affinity at CCR5 receptor by radiolabeled RANTES binding assay.
A short description of data set [2]: Intrinsic clearance in human liver microsomes assessed per mg of protein. Format: ADME, Microsome. Summed up: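 Human liver microsomes. Intrinsic clearance is expressed as µl/min/mg protein.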
On the technique in general: Microsomes from liver hold many membrane-bound enzymes, among them those of drug oxidation.

Data set [3] in a line: Intrinsic clearance in rat liver microsomes assessed per mg of protein. Format: ADME, Microsome. Summed up:
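Rat liver microsomes. Intrinsic clearance is expressed per mg protein. Values ≥90 µl/min were taken as high clearance.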

A short description of data set [4]: Permeability from apical to basolateral side of human Caco-2 cells after 21 days. Particulars: read-out: permeability. Format: ADME, cell-based. (Caco-2 monolayers are a common model of the intestinal barrier.)
The nature of data set [5]: AUC in rat at 10 mg/kg, po. Format: ADME, organism-based. Details: dose 10 mg/kg, route oral. Particulars: plasma. Summed up:
(§1)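 Rat PK. Single IV dose of 1 mg/kg and oral dose of 10 mg/kg. Oral AUC (ng·h/mL) and %F were derived from the PO arm. Clearance (mL/min/kg) was taken from the IV arm.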

A short description of data set [6]: Oral bioavailability in rat at 10 mg/kg. Format: ADME, organism-based. Particulars: in vivo. Summed up: as §1
A short description of data set [7]: Clearance in rat at 1 mg/kg, iv. Format: ADME, organism-based. Details: dose 1 mg/kg, route intravenous. Particulars: in vivo. The method, boiled down:
as §1

The test system of data set [8] is Human immunodeficiency virus 1. Briefly: Antiviral activity against HIV1 NL4-3 infected in human JC53-BL cells assessed as luciferase activity after 3 days post infection. Format: functional, organism-based. Particulars: Human immunodeficiency virus 1, NL4-3, JC53BL, 72 h. The method, boiled down: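 Pseudotyped virus in culture supernatant was harvested after 2 days. It was used to infect JC53-BL reporter cells. Luciferase reporter activity was read 3 days post-infection. IC50 in nM is reported as the mean of two experiments.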

Data set [9] concerns Caco-2. Briefly: Efflux ratio of permeability from basolateral to apical over apical to basolateral side in human Caco-2 cells after 21 days. Particulars: caco-2, 504 h.
Data set [10] is described as follows: AUC in dog at 10 mg/kg, po. Particulars: plasma. Format: ADME, organism-based, Canis lupus familiaris. Also on record: dose 10 mg/kg, route oral. Summed up:
(§2)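 Dog PK. Single IV dose of 1 mg/kg, then an oral dose of 10 mg/kg; one case used 1 mg/kg both IV and PO. AUC and %F were determined after the oral dose. Clearance (ml/min/kg) was determined from the IV dose.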

Data set [11] in a line: Oral bioavailability in dog at 10 mg/kg. Format: ADME, organism-based, Canis lupus familiaris. Particulars: in vivo. The method, boiled down:
as §2

Data set [12] is described as follows: Clearance in dog at 1 mg/kg, iv. It is filed as ADME, organism-based, Canis lupus familiaris. Details: dose 1 mg/kg, route intravenous. Particulars: in vivo. The method, boiled down:
as §2

Data set [13] can be described thus: Intrinsic clearance in dog liver microsomes assessed per mg of protein. Format: ADME, Canis lupus familiaris, Microsome.

Sequence of C-C chemokine receptor type 5 (P51681 whole entry): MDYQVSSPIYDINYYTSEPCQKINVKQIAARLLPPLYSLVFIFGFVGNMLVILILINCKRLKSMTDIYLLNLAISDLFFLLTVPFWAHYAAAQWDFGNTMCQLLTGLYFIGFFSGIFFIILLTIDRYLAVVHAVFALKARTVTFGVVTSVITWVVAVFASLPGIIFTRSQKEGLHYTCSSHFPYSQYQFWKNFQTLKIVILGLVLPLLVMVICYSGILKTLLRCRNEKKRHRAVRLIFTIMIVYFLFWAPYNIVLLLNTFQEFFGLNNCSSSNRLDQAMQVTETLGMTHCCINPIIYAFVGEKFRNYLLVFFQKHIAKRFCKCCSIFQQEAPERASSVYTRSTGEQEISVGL

As for `Cc1ncnc(C)c1C(=O)N1C[C@H]2CN(CC[C@H](NC(=O)C3CCCC3)c3ccccc3)C[C@H]2C1`, the IC50 in data set [1] is 14 nM. The microsomal CLint was found to be 35 µL/min/mg in [2] and 51 µL/min/mg in data set [3]. Moreover, in data set [4], the Papp A→B was determined as 1.3 ×10⁻⁶ cm/s. This compound also gave an AUC in data set [5] of 309 ng·h/mL. For the same compound, in data set [6], the bioavailability is 17%. The clearance in data set [7] came out at 131 mL/min/kg.
`Cc1cc(=O)[nH]c(C)c1C(=O)N1C[C@H]2CN(CC[C@H](NC(=O)C3CCCC3)c3ccccc3)C[C@H]2C1`: the IC50 in [1] came to 30 nM; in data set [8], 6 nM. Besides, the microsomal CLint in [2] and in data set [3] was 25 µL/min/mg in each case. Further, in data set [4], the Papp A→B came to 0.5 ×10⁻⁶ cm/s. For the same compound, the Ratio in [9] amounted to 5.
On to `Cc1ncnc(C)c1C(=O)N1C[C@H]2CN(CC[C@H](NC(=O)CC3CC(F)(F)C3)c3ccccc3)C[C@H]2C1`, for which the IC50 came to 20 nM in [1] and 3 nM in [8]. The microsomal CLint was 60 µL/min/mg in [2] and 61 µL/min/mg in data set [3].
`Cc1cc(C#N)nc(C)c1C(=O)N1C[C@H]2CN(CC[C@H](NC(=O)C3CCCC3)c3ccccc3)C[C@H]2C1` gave an IC50 in [1] of 12 nM. Besides, the microsomal CLint turned out to be 227 µL/min/mg in [2] and 144 µL/min/mg in data set [3]. In addition, the Papp A→B in data set [4] stood at 3 ×10⁻⁶ cm/s.
Regarding `CC(=O)N1C[C@H]2CN(CC[C@H](NC(=O)C3CCCC3)c3ccccc3)C[C@H]2C1`, the figures for the 50% inhibitory concentration (IC50) in data set [1] and in data set [8] were 465 nM and over 1000 nM, respectively.
For `Cc1cccc(Cl)c1C(=O)N1C[C@H]2CN(CC[C@H](NC(=O)C3CCCC3)c3ccccc3)C[C@H]2C1`, the IC50 in data set [1] came out at 9 nM; in [8], 3 nM. Besides, the microsomal CLint in [2] was 264 µL/min/mg.
Regarding `Cc1cccc(C)c1C(=O)N1C[C@H]2CN(CC[C@H](NC(=O)C3CCCC3)c3ccccc3)C[C@H]2C1`, the 50% inhibitory concentration (IC50) turned out to be 6 nM in data set [1] and 7 nM in data set [8]. Besides, the microsomal CLint was 256 µL/min/mg in data set [2] and 322 µL/min/mg in [3]. For the same compound, the Papp A→B in data set [4] came to 4 ×10⁻⁶ cm/s. Moreover, the AUC in [5] was found to be 31 ng·h/mL. Besides, the bioavailability in data set [6] was 2.7%. In [7], this compound registered a clearance of 134 mL/min/kg. For the same compound, the Ratio in data set [9] amounted to 5.
As to `CC(=O)N[C@@H](CCN1C[C@@H]2CN(C(=O)c3c(C)cccc3C)C[C@@H]2C1)c1ccccc1`, the figures for the IC50 in data set [1] and in data set [8] were 15 nM and 132 nM, respectively.
On to `Cc1cccc(C)c1C(=O)N1C[C@H]2CN(CC[C@H](NC(=O)C(C)C)c3ccccc3)C[C@H]2C1`, for which the IC50 was 11 nM in data set [1] and 100 nM in data set [8].
For `Cc1noc(C)c1C(=O)N1C[C@H]2CN(CC[C@H](NC(=O)C3CCCC3)c3ccccc3)C[C@H]2C1` the same measures were 19 nM and 545 nM.
For `Cc1cccc(C)c1C(=O)N1C[C@H]2CN(CC[C@H](NC(=O)C3CCCCC3)c3ccccc3)C[C@H]2C1` the same measures were 3 nM and 30 nM.
On to `Cc1cccc(C)c1C(=O)N1C[C@H]2CN(CC[C@H](NC(=O)C3CCC(F)(F)CC3)c3ccccc3)C[C@H]2C1`, for which the IC50 in data set [1] worked out at 4 nM; in data set [8] it was 9 nM.
As for `Cc1cccc(C)c1C(=O)N1C[C@H]2CN(CC[C@H](NC(=O)c3ccccc3)c3ccccc3)C[C@H]2C1`, the IC50 in data set [1] stood at 8 nM; in data set [8] it was 124 nM.
For `Cc1cccc(C)c1C(=O)N1C[C@H]2CN(CC[C@H](NC(=O)C3CCC3)c3ccccc3)C[C@H]2C1` the same measures were 7 nM and 39 nM.
In data set [1], `Cc1ccnc(C)c1C(=O)N1C[C@H]2CN(CC[C@H](NC(=O)C3CCCC3)c3ccccc3)C[C@H]2C1` displayed an IC50 of 7 nM. The microsomal CLint in data set [2] was determined as 67 µL/min/mg; in [3], 89 µL/min/mg. In data set [4], the Papp A→B was found to be 4 ×10⁻⁶ cm/s. Besides, the AUC in data set [5] was 65 ng·h/mL. Besides, the bioavailability in data set [6] is 6.4%. For the same compound, the clearance in data set [7] is 151 mL/min/kg.
As to `Cc1cc[n+]([O-])c(C)c1C(=O)N1C[C@H]2CN(CC[C@H](NC(=O)C3CCCC3)c3ccccc3)C[C@H]2C1`, the IC50 in [1] came to 44 nM; in data set [8], 19 nM. Besides, the intrinsic clearance (microsomal CLint) was determined as 6 µL/min/mg in data set [2] and 12 µL/min/mg in data set [3]. In addition, in data set [4], the Papp A→B worked out at 0.1 ×10⁻⁶ cm/s. Moreover, in data set [9], the Ratio was 300.
In the case of `O=C(N[C@@H](CCN1C[C@@H]2CN(C(=O)c3c(Cl)cccc3Cl)C[C@@H]2C1)c1ccccc1)C1CCCC1`, the IC50 in data set [1] stood at 14 nM; in data set [8], 92 nM. For the same compound, the microsomal CLint in data set [2] is 389 µL/min/mg.
For the compound `Cc1cc(F)cc(C)c1C(=O)N1C[C@H]2CN(CC[C@H](NC(=O)C3CCCC3)c3ccccc3)C[C@H]2C1`, the IC50 in data set [1] worked out at 6 nM; in [8], 3 nM. Besides, the results for the microsomal CLint in data set [2] and in [3] were 236 µL/min/mg and 517 µL/min/mg, respectively.
With `COc1cc(C)c(C(=O)N2C[C@H]3CN(CC[C@H](NC(=O)C4CCCC4)c4ccccc4)C[C@H]3C2)c(C)c1`, the IC50 in data set [1] came to 26 nM; in data set [8], 0.4 nM. Besides, the results for the microsomal CLint in [2] and in data set [3] were 241 µL/min/mg and 236 µL/min/mg, respectively. For the same compound, the Papp A→B in data set [4] came out at 33 ×10⁻⁶ cm/s. The Ratio in [9] was 2.
`Cc1ncnc(C)c1C(=O)N1C[C@H]2CN(CC[C@H](NC(=O)CC3CCC(F)(F)CC3)c3ccccc3)C[C@H]2C1`: the IC50 in data set [1] amounted to 27 nM; in [8], 6 nM. For the same compound, the intrinsic metabolic clearance (microsomal CLint) is 83 µL/min/mg in data set [2], 46 µL/min/mg in data set [3] and 30 µL/min/mg in data set [13]. Moreover, the AUC in data set [5] turned out to be 215 ng·h/mL; in [10], 4210 ng·h/mL. Moreover, the bioavailability came out at 15% in data set [6] and 103% in [11]. Besides, the clearance in [7] stood at 99 mL/min/kg; in data set [12] it was 44 mL/min/kg.
On to `Cc1cccc(C)c1C(=O)N1C[C@H]2CN(CC[C@H](NC(=O)c3ccoc3)c3ccccc3)C[C@H]2C1`, for which the figures for the half-maximal inhibitory concentration (IC50) in data set [1] and in data set [8] were 18 nM and 85 nM, respectively.
Take `Cc1cccc(C)c1C(=O)N1C[C@H]2CN(CC[C@H](NC(=O)C3CCOC3)c3ccccc3)C[C@H]2C1` (some centres undefined): the IC50 in [1] stood at 15 nM; in [8], 101 nM.
As for `Cc1ncnc(C)c1C(=O)N1C[C@H]2CN(CC[C@H](NC(=O)CC3CCC(F)(F)CC3)c3cccc(F)c3)C[C@H]2C1`, the results for the IC50 in data set [1] and in [8] were 12 nM and 1.1 nM, respectively. Also, the figures for the microsomal CLint in data set [2] and in data set [3] were 113 µL/min/mg and 24 µL/min/mg, respectively.
Take `Cc1ncnc(C)c1C(=O)N1C[C@H]2CN(CC[C@H](NC(=O)CC3CC(F)(F)C3)c3cc(F)cc(F)c3)C[C@H]2C1`: the IC50 turned out to be 30 nM in data set [1] and 41 nM in data set [8]. For the same compound, the microsomal CLint in data set [2] was determined as 45 µL/min/mg.
With `Cc1ncnc(C)c1C(=O)N1C[C@H]2CN(CC[C@H](NC(=O)CC3CC(F)(F)C3)c3cccc(C#N)c3)C[C@H]2C1`, the IC50 in data set [1] came out at 34 nM; in data set [8], 203 nM. In addition, the microsomal CLint in [2] was 30 µL/min/mg; in data set [3] it was 31 µL/min/mg.
For `CCO/N=C(\c1ccc(Br)cc1)C1CCN(C2(C)CCN(C(=O)c3c(C)cccc3C)CC2)CC1`, the IC50 in data set [1] was 6 nM; in data set [8] it was 4 nM.
Consider `Cc1nnc(C(C)C)n1[C@H]1C[C@H]2CC[C@@H](C1)N2CC[C@H](NC(=O)C1CCC(F)(F)CC1)c1ccccc1` [MARAVIROC], for which the IC50 in data set [8] turned out to be 3 nM.

One may read the IC50 as the midpoint of a concentration-inhibition curve. In general, microsomal CLint refers to a measure of how fast metabolising enzymes remove a compound, apart from limits set by blood flow. A higher microsomal CLint goes with rapid turnover. The AUC is the area under the concentration-time curve, a measure of exposure. Read a low AUC as low exposure. One may read the clearance as the volume of plasma or blood freed of the substance per unit of time. The low end stands for inefficient removal, the high end for efficient removal.
